{"source": "paper PMC12377187", "about": "(RSC Advances, 2025)", "key": {"[1]": {"test_system": "RD – rhabdomyosarcoma cell line", "test": "MTT cytotoxicity, RD cell line", "type": "cell-based", "details": "72 h", "procedure,_shortened": "(§1)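 Cells seeded at 5000 per well in Eagle's MEM with 10% fetal calf serum, 2 mM L-glutamine, penicillin and streptomycin, then pre-incubated 24 h at 37 °C, 5% CO2. A concentration series of test compound in DMSO, with a reference drug, was applied for 72 h. MTT added for 4 h at 37 °C, formazan dissolved in ethanol, OD read at 570 nm. Inhibition calculated against blank and control absorbances.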"}, "[2]": {"test_system": "MDA-MB-231 – human breast cancer cell line", "test": "MTT cytotoxicity, MDA-MB-231 cell line", "type": "cell-based", "details": "MDA-MB-231, 72 h, read-out: IC50 MDA-MB-231", "procedure,_shortened": "as §1"}, "HT-29 cell line": {"test_system": "HT-29 cell line", "details": "cited from earlier work"}, "SW620 cell line": {"test_system": "SW620 cell line", "details": "cited from earlier work"}, "[3]": {"details": "Rhabdomyosarcoma cell, read-out: IC50 RD, MTT, 72 h, mean ± SD"}, "[4]": {"details": "read-out: IC50 RD, MTT, mean ± SD"}}, "note": "Where two headings read alike, the source gives them in different places.", "data": [{"smiles": "CCOc1ccc(C=Nn2c(-c3ccccc3)nc3ccc(Cl)cc3c2=O)cc1", "note": "[Compound 17, 6-Chloro-3-((4-ethoxybenzylidene)amino)-2-phenyl-4(3H)-quinazolone]", "values": [{"measurement": "IC50", "setting": "[1]; [3]", "value": "376 ± 8.08", "unit": "µM"}, {"measurement": "IC50", "setting": "[2]", "value": "194 ± 8.83", "unit": "µM"}]}, {"smiles": "O=c1c2cc(Cl)ccc2nc(-c2ccccc2)n1N=Cc1ccccc1", "note": "[Compound 21, 3-(Benzylideneamino)-6-chloro-2-phenyl-4(3H)-quinazolone]", "values": [{"measurement": "IC50", "setting": "[1]; [3]", "value": "143 ± 12.7", "unit": "µM"}, {"measurement": "IC50", "setting": "[2]", "value": "121 ± 9.35", "unit": "µM"}]}, {"smiles": "CN(C)c1ccc(C=Nn2c(-c3ccccc3)nc3ccc(Cl)cc3c2=O)cc1", "note": "[Compound 8, 6-Chloro-3-((4-(dimethylamino)benzylidene)amino)-2-phenyl-4(3H)-quinazolone]", "values": [{"measurement": "IC50", "setting": "[1]; [3]", "value": "198 ± 18.9", "unit": "µM"}, {"measurement": "IC50", "setting": "[2]", "value": "101 ± 3.75", "unit": "µM"}]}, {"smiles": "O=c1c2cc(Cl)ccc2nc(-c2ccccc2)n1N=Cc1ccc2c(c1)OCO2", "note": "[Compound 6, 3-((Benzo[d][1,3]dioxol-5-ylmethylene)amino)-6-chloro-2-phenyl-4(3H)-quinazolone]", "values": [{"measurement": "IC50", "setting": "[1]; [3]", "value": "50 to 55", "unit": "µM"}, {"measurement": "IC50", "setting": "[1]; [4]", "value": "54.5 ± 0.81", "unit": "µM"}, {"measurement": "IC50", "setting": "[2]", "value": "10.6 ± 0.67", "unit": "µM"}]}, {"smiles": "O=c1c2cc(Cl)ccc2nc(-c2ccccc2)n1N=Cc1cccc(O)c1", "note": "[Compound 9, 6-Chloro-3-((3-hydroxybenzylidene)amino)-2-phenyl-4(3H)-quinazolone]", "values": [{"measurement": "IC50", "setting": "[1]; [3]", "value": "254 ± 14.2", "unit": "µM"}, {"measurement": "IC50", "setting": "[2]", "value": "84.4 ± 1.26", "unit": "µM"}]}, {"smiles": "O=c1c2cc(Cl)ccc2nc(-c2ccccc2)n1N=Cc1cccnc1", "note": "[Compound 14, 6-Chloro-2-phenyl-3-((pyridin-3-ylmethylene)amino)-4(3H)-quinazolone]", "values": [{"measurement": "IC50", "setting": "[1]; [3]", "value": "136 ± 17", "unit": "µM"}, {"measurement": "IC50", "setting": "[2]", "value": "262 ± 43.9", "unit": "µM"}]}, {"smiles": "O=c1c2cc(Cl)ccc2nc(-c2ccccc2)n1N=Cc1ccc(Cl)cc1Cl", "note": "[Compound 11, 6-Chloro-3-((2,4-dichlorobenzylidene)amino)-2-phenyl-4(3H)-quinazolone]", "values": [{"measurement": "IC50", "setting": "[1]; [3]", "value": "251 ± 25.5", "unit": "µM"}, {"measurement": "IC50", "setting": "[2]", "value": "99.4 ± 1.76", "unit": "µM"}]}, {"smiles": "O=c1c2cc(Cl)ccc2nc(-c2ccccc2)n1N=Cc1ccc(Br)cc1O", "note": "[Compound 7, 3-((4-Bromo-2-hydroxybenzylidene)amino)-6-chloro-2-phenyl-4(3H)-quinazolone]", "values": [{"measurement": "IC50", "setting": "[1]; [3]", "value": "50 to 55", "unit": "µM"}, {"measurement": "IC50", "setting": "[1]; [4]", "value": "51.6 ± 1.19", "unit": "µM"}, {"measurement": "IC50", "setting": "[2]", "value": "8.79 ± 0.34", "unit": "µM"}]}, {"smiles": "O=c1c2cc(Cl)ccc2nc(-c2ccccc2)n1N=Cc1ccc([N+](=O)[O-])cc1", "note": "[Compound 2, 6-Chloro-3-((4-nitrobenzylidene)amino)-2-phenyl-4(3H)-quinazolone]", "values": [{"measurement": "IC50", "setting": "[1]; [3]", "value": "151 ± 2.06", "unit": "µM"}, {"measurement": "IC50", "setting": "[2]", "value": "104 ± 3.63", "unit": "µM"}]}, {"smiles": "O=c1c2cc(Cl)ccc2nc(-c2ccccc2)n1N=Cc1c(F)cccc1Cl", "note": "[Compound 5, 6-Chloro-3-((2-chloro-6-fluorobenzylidene)amino)-2-phenyl-4(3H)-quinazolone]", "values": [{"measurement": "IC50", "setting": "[1]; [3]", "value": "14.7 ± 0.68", "unit": "µM"}, {"measurement": "IC50", "setting": "[2]", "value": "148 ± 5.64", "unit": "µM"}]}, {"smiles": "O=c1c2cc(Cl)ccc2nc(-c2ccccc2)n1N=Cc1ccc(F)cc1", "note": "[Compound 4, 6-Chloro-3-((4-fluorobenzylidene)amino)-2-phenyl-4(3H)-quinazolone]", "values": [{"measurement": "IC50", "setting": "[1]; [3]", "value": "235 ± 8.29", "unit": "µM"}, {"measurement": "IC50", "setting": "[2]", "value": "21.6 ± 1.11", "unit": "µM"}]}, {"smiles": "O=c1c2cc(Cl)ccc2nc(-c2ccccc2)n1N=Cc1ccccc1Cl", "note": "[Compound 12, 6-Chloro-3-((2-chlorobenzylidene)amino)-2-phenyl-4(3H)-quinazolinone]", "values": [{"measurement": "IC50", "setting": "[1]; [3]", "value": "126 ± 6.2", "unit": "µM"}, {"measurement": "IC50", "setting": "[2]", "value": "321 ± 51.8", "unit": "µM"}]}, {"smiles": "O=c1c2cc(Cl)ccc2nc(-c2ccccc2)n1N=Cc1ccc(Cl)c(Cl)c1", "note": "[Compound 3, 6-Chloro-3-((3,4-dichlorobenzylidene)amino)-2-phenyl-4(3H)-quinazolone]", "values": [{"measurement": "IC50", "setting": "[1]; [3]", "value": "246 ± 24.3", "unit": "µM"}, {"measurement": "IC50", "setting": "[2]", "value": "91.5 ± 1.47", "unit": "µM"}]}, {"smiles": "O=c1[nH]cc(F)c(=O)[nH]1", "note": "[fluorouracil]", "values": [{"measurement": "inhibitory activity against HT-29", "setting": "HT-29 cell line", "value": 34.1, "unit": "%"}, {"measurement": "inhibitory activity against SW620", "setting": "SW620 cell line", "value": 57.3, "unit": "%"}]}, {"smiles": "COc1cccc(C=Nn2c(-c3ccccc3)nc3ccc(Cl)cc3c2=O)c1", "note": "[Compound 18, 6-Chloro-3-((3-methoxybenzylidene)amino)-2-phenyl-4(3H)-quinazolone]", "values": [{"measurement": "IC50", "setting": "[1]; [3]", "value": "84.8 ± 9.35", "unit": "µM"}, {"measurement": "IC50", "setting": "[2]", "value": "329 ± 47.2", "unit": "µM"}]}, {"smiles": "COc1ccc(C=Nn2c(-c3ccccc3)nc3ccc(Cl)cc3c2=O)cc1O", "note": "[Compound 20, 6-Chloro-3-((3-hydroxy-4-methoxybenzylidene)amino)-2-phenyl-4(3H)-quinazolone]", "values": [{"measurement": "IC50", "setting": "[1]; [3]", "value": "48.1 ± 3.97", "unit": "µM"}, {"measurement": "IC50", "setting": "[2]", "value": "198 ± 13.3", "unit": "µM"}]}, {"smiles": "O=c1c2cc(Cl)ccc2nc(-c2ccccc2)n1N=Cc1ccccc1O", "note": "[Compound 19, 6-Chloro-3-((2-hydroxybenzylidene)amino)-2-phenyl-4(3H)-quinazolone]", "values": [{"measurement": "IC50", "setting": "[1]; [3]", "value": "51.1 ± 0.99", "unit": "µM"}, {"measurement": "IC50", "setting": "[2]", "value": "37.5 ± 0.63", "unit": "µM"}]}, {"smiles": "O=c1c2cc(Cl)ccc2nc(-c2ccccc2)n1N=Cc1ccco1", "note": "[Compound 15, 6-Chloro-3-((furan-2-ylmethylene)amino)-2-phenyl-4(3H)-quinazolone]", "values": [{"measurement": "IC50", "setting": "[1]; [3]", "value": "38.6 ± 1.07", "unit": "µM"}, {"measurement": "IC50", "setting": "[2]", "value": "56.6 ± 5.37", "unit": "µM"}]}, {"smiles": "COc1ccc(C=Nn2c(-c3ccccc3)nc3ccc(Cl)cc3c2=O)cc1OC", "note": "[Compound 13, 6-Chloro-3-((3,4-dimethoxybenzylidene)amino)-2-phenyl-4(3H)-quinazolone]", "values": [{"measurement": "IC50", "setting": "[1]; [3]", "value": "130 ± 10.4", "unit": "µM"}, {"measurement": "IC50", "setting": "[2]", "value": "139 ± 4.04", "unit": "µM"}]}, {"smiles": "CCOc1ccc(C=Nn2c(-c3ccccc3)nc3ccc(Cl)cc3c2=O)cc1O", "note": "[Compound 10, 6-Chloro-3-((4-ethoxy-3-hydroxybenzylidene)amino)-2-phenyl-4(3H)-quinazolone]", "values": [{"measurement": "IC50", "setting": "[1]; [3]", "value": "430 ± 72.9", "unit": "µM"}, {"measurement": "IC50", "setting": "[2]", "value": "85.5 ± 2.32", "unit": "µM"}]}, {"smiles": "O=c1c2cc(Cl)ccc2nc(-c2ccccc2)n1N=Cc1cccc([N+](=O)[O-])c1", "note": "[Compound 16, 6-Chloro-3-((3-nitrobenzylidene)amino)-2-phenyl-4(3H)-quinazolone]", "values": [{"measurement": "IC50", "setting": "[1]; [3]", "value": "82.3 ± 1.99", "unit": "µM"}, {"measurement": "IC50", "setting": "[2]", "value": "301 ± 27.1", "unit": "µM"}]}, {"smiles": "CC(=O)O[C@H]1C(=O)[C@@]2(C)[C@H]([C@H](OC(=O)c3ccccc3)[C@]3(O)C[C@H](OC(=O)[C@H](O)[C@@H](NC(=O)c4ccccc4)c4ccccc4)C(C)=C1C3(C)C)[C@]1(OC(C)=O)CO[C@@H]1C[C@@H]2O", "note": "[PTX, paclitaxel, reference compound]", "values": [{"measurement": "IC50", "setting": "[1]; [3]", "value": "0.58 ± 0.01", "unit": "µM"}, {"measurement": "IC50", "setting": "[2]", "value": "0.04 ± 0.02", "unit": "µM"}]}]}
